Measurements: ChEMBL document CHEMBL1177742, “Withanolide A and asiatic acid modulate multiple targets associated with amyloid-beta precursor protein processing and amyloid-beta protein clearance” (J Nat Prod, 2010)
Calls of active or inactive are those of the source. The calls are words filed in the database; no cut-off is given here.

Tests used:
Cortical neurone [1] = experiment: Reduction of BACE1 expression in Sprague-Dawley rat primary cortical neurons after 24 hrs by immunoblot analysis; format: functional, cell-based
Procedure, shortened: (§1)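 Primary cortical neurons (1-day-old Sprague-Dawley pups, 3–4 day cultures) treated 24 h at 0–100 μM or 0–10 μM, with DMSO control. Lysed in RIPA, protein quantified by BCA, equal amounts run on 10% Tris–HCl gels, nitrocellulose transfer. BACE1 and ADAM10 antibodies each 1:1000 overnight at 4 °C, HRP secondary, chemiluminescence. Mature ADAM10 is the ~60 kDa band. Bands normalized to actin; mean ± S.D., n=3, Student's t-test.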

Cortical neurone [2] = experiment: Induction of NEP levels in Sprague-Dawley rat primary cortical neurons at 5 uM after 24 hrs by immunoblot analysis; format: functional, cell-based
Procedure, shortened: (§2)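 Cortical neurons from neonatal Sprague-Dawley rats treated 24 h at 0, 5, 20, 100 μM or 0, 1, 5, 10 μM, with DMSO control. Lysates were immunoblotted on 10% Tris–HCl gels with IDE or NEP antibody (1:1000, 4 °C overnight), nitrocellulose transfer, HRP detection. Intensities normalized to actin; mean ± S.D. of three independent experiments, Student's t-test.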

Cortical neurone [3] = experiment: Induction of matured ADAM10 level in Sprague-Dawley rat primary cortical neurons after 24 hrs by immunoblot analysis; format: functional, cell-based; procedure, shortened: as §1
Cortical neurone [4] = experiment: Cytotoxicity against Sprague-Dawley rat primary cortical neurons assessed as cell morphology at 10 uM after 24 hrs by MAP2 immunostaining; format: cell-based
Procedure, shortened: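 Cortical neurons from 1-day-old Sprague-Dawley pups, plated on poly-D-lysine at 1 × 10^6 cells/well in DMEM with 10% horse serum, used at 3–4 days in culture. Treated 24 h alongside DMSO control (0.01% or 0.1%). Fixed in 4% paraformaldehyde, blocked with Triton X-100/BSA, MAP-2 (1:50) overnight at 4 °C, rhodamine secondary, imaged by fluorescence microscopy at 40X.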

Cortical neurone [5] = experiment: Induction of ADAM10 activation in Sprague-Dawley rat primary cortical neurons after 24 hrs by immunoblot analysis; format: functional, cell-based; procedure, shortened: as §1
Cortical neurone [6] = experiment: Induction of IDE levels in Sprague-Dawley rat primary cortical neurons at 5 to 100 uM after 24 hrs by immunoblot analysis; format: functional, cell-based; conditions: 1 to 10 uM, in the assay text read “1 to 10 uM” for “5 to 100 uM”; procedure, shortened: as §2
Cortical neurone [7] = experiment: Induction of IDE levels in Sprague-Dawley rat primary cortical neurons after 24 hrs by immunoblot analysis; format: functional, cell-based; procedure, shortened: as §2
Cortical neurone [8] = experiment: Induction of IDE levels in Sprague-Dawley rat Alzheimer's disease model primary cortical neurons after 24 hrs by immunoblot analysis; format: functional, cell-based
[9] = test system: ADAM10 (alpha-secretase) (Rattus norvegicus); experiment: Increase in alpha-secretase activity in Sprague-Dawley rat primary cortical neurons assessed as increase in sAPPalpha level by immunoblot analysis; conditions: Cerebral cortex neuron
[10] = test system: ADAM10 (alpha-secretase) (Rattus norvegicus); experiment: Increase in alpha-secretase activity in Sprague-Dawley rat primary cortical neurons assessed as increase in C83 level by immunoblot analysis; conditions: Cerebral cortex neuron
Cortical neurone [11] = experiment: Cytotoxicity against Sprague-Dawley rat primary cortical neurons assessed as cell death at 100 uM after 24 hrs by MAP2 immunostaining; format: cell-based
Procedure, shortened: (§3)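 Neurons from 1-day-old pups were plated at 1 × 10^6 cells/well on poly-D-lysine in DMEM with 10% horse serum, 25 mM glucose, 10 mM HEPES, 2 mM glutamine and antibiotics. Day 3–4 cultures were treated 24 h (vehicle 0.1% DMSO), fixed in 4% paraformaldehyde, blocked (0.1% Triton X-100, 1% BSA), stained with MAP-2 1:50 overnight at 4 °C plus rhodamine secondary, and imaged by fluorescence microscopy (40X).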

Cortical neurone [12] = experiment: Cytotoxicity against Sprague-Dawley rat primary cortical neurons assessed as cell morphology at 100 uM after 24 hrs by MAP2 immunostaining; format: cell-based; procedure, shortened: as §3

| SMILES | Activity (Cortical neurone [1]) | Activity (Cortical neurone [2]) | Activity (Cortical neurone [3]) | Activity (Cortical neurone [4]) | Activity (Cortical neurone [5]) | Activity (Cortical neurone [6]) | Activity (Cortical neurone [7]) | Activity (Cortical neurone [8]) | Activity [9] | Activity [10] | Activity (Cortical neurone [11]) | Activity (Cortical neurone [12]) |
| --- | --- | --- | --- | --- | --- | --- | --- | --- | --- | --- | --- | --- |
| C[C@H]1[C@H](C)CC[C@]2(C(=O)O)CC[C@]3(C)C(=CC[C@@H]4[C@@]5(C)C[C@@H](O)[C@H](O)[C@@](C)(CO)[C@@H]5CC[C@]43C)[C@H]12 [ASIATIC ACID] | Dose-dependent effect | Active | Dose-dependent effect | Non-toxic | Dose-dependent effect | inactive |  |  |  |  |  |  |
| CC1=C(C)C(=O)O[C@@H]([C@](C)(O)[C@H]2CC[C@H]3[C@@H]4[C@@H]5O[C@@H]5[C@@]5(O)CC=CC(=O)[C@]5(C)[C@H]4CC[C@]23C)C1 [WITHANOLIDE A] | Dose-dependent effect |  | Dose-dependent effect |  | Dose-dependent effect |  | Dose-dependent effect | Active | Active | Active | Non-toxic | Non-toxic |
